Rows were chosen to be rich in hits. Some 3.9% of all compounds tested hit in one or more screens of this group.
TAAR1 antagonist – antagonists of human TAAR1; CHO RD-HGA16 TAAR1, Fluo-8 calcium fluorescence, antagonist; Q96RJ0; inhibition, % at 3 µM; 360,000 compounds, 1.5% hits;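 active = inhibition above a per-plate cutoff, the mean inhibition of test compounds on that plate plus 3 SD, cut at about 49% in these data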;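 note: 0% = DMSO plus EC80 beta-PEA response and 100% = DMSO alone without agonist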
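Test system – hTAAR1-expressing CHO RD-HGA16 cells, Gα16-coupled · Reagent – β-PEA at EC80 concentration, post-compound challenge · Compound dosing – 3 µM, single point · Timing – 140 s kinetic read after compound, 140 s after agonist · Detection – Fluo-8 intracellular calcium dye fluorescence, real-time kinetic reads · Control set – DMSO and EC80 PEA controls · Repeats – n of 1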
CRFBP-R2 block – blocks CRF-induced signaling of the CRF-BP/CRF-R2 complex. 350,000 compounds, 0.59% hits. inhibition, % at 11.8 µM. HEK293 CRF-R2/CRF-BP, CRF-induced calcium fluorescence;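 active = inhibition of the ligand-induced calcium signal above about 50% at the single tested concentration, limit read from the data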
ANO1 block – blocks the mouse calcium-activated chloride channel TMEM16A | normalized B-score (activity score, 25-100; higher = stronger inhibition) at 10 µM | AID 588511 | HEK293 TMEM16A/YFP iodide influx fluorescence, ionomycin | 310,000 compounds, 1.2% hits;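 active = ratio plate-corrected score three or more library SD toward inhibition, starting fluorescence score within five deviations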;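 note: score derived from kinetic fluorescence span divided by baseline fluorescence per well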
TMEM16A act – mouse TMEM16A channel activation, primary screen | B-score at 10 µM | HEK293 TMEM16A/YFP-H148Q/I152L, iodide quench fluorescence; active compounds read low | 340,000 compounds, 0.3% hits | Q8BHY3;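 active = fluorescence-ratio B-score plate-corrected deviation score at least 3 library SD below zero, with starting fluorescence score within 5 deviations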;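 note: channel opened by trigger with iodide after compound preincubation; score built on the fluorescence ratio of max minus min over baseline; more negative score means more quench and so TMEM16A activation or potentiation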
TAAR1 ag – agonists of human TAAR1 | 360,000 compounds, 0.99% hits | activation, % at 3 µM | CHO RD-HGA16 TAAR1, Fluo-8 calcium fluorescence; vehicle wells 0%, saturating PEA agonist 100%;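 active = activation above the mean activation of all test compounds in the run plus 3 SD, cut at about 38% in these data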
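Test system: RD-HGA16 (CHO) cells co-expressing Gα16 and hTAAR1 | Doses: Single dose, 3 µM | Schedule: 17-24 h seeding, 75 min 37 °C dye, 30 min RT | Evaluation: % activation from peak over basal fluorescence ratio, DMSO-to-PEA scaled | Technique: Kinetic Fluo-8 calcium fluorescence | Benchmarks: Low control DMSO, high control PEA (EC100)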
CRFR2-BP ag – agonists of human CRF-binding protein/CRF-R2 receptor complex. activation, % at 13.2 µM. AID 588473. HEK293 CRF-R2/CRF-BP, calcium dye fluorescence (FLIPR); percent of saturating CRF peptide response. 350,000 compounds, 0.46% hits;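 active = activation of at least 50%, plus an integration ratio under a set limit after plate pattern correction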;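 note: plate controls were neutral control wells without compound for no effect and CRF at EC100 for full effect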
Numbers without * were called inactive; i = inactive; . = no result given.

SMILES	TAAR1 antagonist	CRFBP-R2 block	ANO1 block	TMEM16A act	TAAR1 ag	CRFR2-BP ag
Cc1ccccc1C(=O)NCC(=O)OC1CCCCC1=O (configuration not stated)	-10	68*	i	i	2	5
COCCN(C(=O)COC(=O)c1c(C)nn(-c2ccccc2)c1C)c1c(N)n(Cc2ccccc2)c(=O)[nH]c1=O	-4	-15	.	.	2	1
NC(Cc1ccc(C(F)(F)F)cc1)c1csc(Nc2cc(NCc3ccco3)ncn2)n1 (configuration not stated)	29	.	.	.	38*	.
CCc1ccc(OC2(C)CCN(Cc3ccc4c(c3)OCCO4)C2)cc1 (configuration not stated)	-6	.	.	.	4	.
O=[N+]([O-])c1ccc(N/N=C/C=C/c2ccco2)cc1	39	-57	i	i	16	95*
CCc1ccccc1OCc1nnc(N)s1	1	-7	25*	i	11	0
CCOC(=O)C(CCCCCOc1ccc([N+](=O)[O-])cc1)C(=O)OCC	17	29	100*	i	6	1
COc1cc2c(cc1OC)C(c1ccc(Br)cc1)NC(=O)C2 (configuration not stated)	-8	-12	i	i	1	-1
CN(C)S(=O)(=O)N1CCCC(C(=O)c2ccc(-c3ccccc3)c(F)c2)C1 (configuration not stated)	12	-4	100*	i	4	0
COc1cc(C(=O)NC(=S)NNC(=O)c2ccc3c(c2)OCO3)cc(OC)c1OC	-12	-9	i	i	52*	6
CCN(Cc1cnn(C)c1)Cc1nc(C(c2ccccc2)c2ccccc2)no1	-13	15	i	i	1	-2
CCCCOc1ccc(-c2nnn(CC(=O)Nc3ncc(CC(=O)OCC)s3)n2)cc1	21	-7	i	i	42*	12
COC(=O)c1c(NC(=O)c2ccc(N(C)S(=O)(=O)c3ccc(C)cc3)cc2)sc2c1CCCC2	-14	6	i	i	0	3
Cc1ccc(S(=O)(=O)NCc2ccccc2)cc1C(=O)N(C)CC(=O)Nc1c(Cl)cccc1Cl	19	-3	i	i	5	0
COC(=O)c1cc(OC)c(OC)cc1NC(=O)C(C)Sc1ccc(C)cc1 (configuration not stated)	7	50*	i	i	12	-1
COc1ccc2cc3cc(C(=O)NCc4ccc5c(c4)OCO5)oc3nc2c1	8	-1	i	i	9	0
CCOc1ccc(NC(=O)/C(C#N)=C/c2ccc(N3CCCC3)c(C)c2)cc1	27	-135	i	i	7	119*
COCc1cc(C(C)=O)ccc1OCC(=O)Nc1ccc(NC(C)=O)cc1	-3	-6	i	i	1	1
COC(=O)c1ccc(/C=C/C(=O)OCC(=O)c2ccc[nH]2)cc1	-4	5	.	i	4	-1
O=C(Cn1ncc2c3ccccc3n(Cc3cccc(Cl)c3)c2c1=O)NCc1ccccn1	-11	-17	i	i	3	0
CCCCCCCCCCCC1=C(O)C(=O)C=C(O)C1=O	.	-88	i	i	.	62*
CCOC(=O)C1(CCOc2ccccc2)CCN(Cc2cccc(F)c2)CC1	-17	3	i	i	4	1
CN(C)CCN(C)Cc1c2ccccc2c(CN(C)CCN(C)C)c2ccccc12	-11	-9	i	-5.5*	5	18
O=C(NCCCc1ccccc1)c1cccc([N+](=O)[O-])c1	2	55*	i	i	1	-5
Cc1cc(-c2ccc(N3CCOCC3)cc2)nc2ccccc12	6	-40	i	i	10	58*
SMILES	TAAR1 antagonist	CRFBP-R2 block	ANO1 block	TMEM16A act	TAAR1 ag	CRFR2-BP ag
O=C(O)CSc1ccn(Cc2ccccc2)c1	-23	21	.	.	2	17
CN(Cc1ccccc1)C(=O)c1[nH]cnc1C(=O)NCc1ccccc1	18	-9	.	-8.1*	3	-4
COc1cccc(Nc2nc(C(N)Cc3ccccc3)cs2)n1 (configuration not stated)	29	.	.	.	52*	.
Cc1ccc(NC(=S)NC(=O)c2ccc(-c3ccc(Cl)cc3)o2)c(O)c1	-13	-10	i	i	1	0
CN1C(=O)[C@H]2[C@@H](/C=C/c3ccccc3)N3C(=O)CN(Cc4ccccn4)C(=O)[C@@]3(Cc3ccccc3)[C@H]2C1=O	-7	6	.	i	0	-1
Cc1cc(C)c(S(=O)(=O)N2CCN(C(=O)c3cc(=O)[nH]c4ccccc34)CC2)c(C)c1	52*	-6	.	i	43*	-3
CCNC(=S)N(CCc1ccc(S(N)(=O)=O)cc1)C1CC(=O)N(c2ccccc2)C1=O (configuration not stated)	6	-95	i	i	15	97*
O=C(Nc1cc2cc([N+](=O)[O-])ccc2oc1=O)c1cccs1	.	.	i	.	.	.
O=C(N/N=C/c1cc(Br)cc(Br)c1O)c1ccncc1	19	-164	i	.	17	167*
COc1cc(C)c(NC(=O)Cc2ccsc2)cc1OC	-15	7	i	i	5	-1
COc1ccc(N=Cc2c(O)c3ccccc3n2C(C)=O)cc1	13	-67	i	i	7	99*
COc1cc(/C=C2\SC(=S)N(Nc3ccccc3)C2=O)ccc1O	57*	-119	i	i	54*	50
COc1ccc(Cl)cc1C(=O)NNC(=O)COC(=O)c1cccs1	-13	104*	.	i	8	-1
O=C(C[C@H]1C/C=C\C[C@H](Cc2ccc(F)cc2)C(=O)O[C@@H](c2ccccc2)CNC1=O)N[C@H](CO)Cc1ccccc1	28	5	.	i	55*	-2
COC(=O)Cc1c(C)c2ccc(OCC(=O)NC3CCS(=O)(=O)C3)cc2oc1=O (configuration not stated)	-14	-14	i	i	3	-1
CC1(c2ccccc2)NC(=O)N(CC(=O)Nc2ccc3c(c2)OCO3)C1=O (configuration not stated)	-3	-1	i	i	7	-2
Cc1cccc(NC(=O)Cc2ccc(NC3=NC4CS(=O)(=O)CC4S3)cc2)c1 (configuration not stated)	-21	60*	i	i	1	-2
Cc1ccc(C)c(S(=O)(=O)N(C)C2CCS(=O)(=O)C2)c1 (configuration not stated)	-2	7	i	i	0	0
CSc1nc2ccc(Cl)cc2[nH]1	13	5	i	i	0	-2

Screening results as filed in PubChem.
